Published values gathered from unrelated publications.
In brackets after ≈: the same amount, converted by molar mass.

Structure (SMILES)	target or system	assay	system	conditions	endpoint	result
O=C1CCc2ccc(O)c(c2)Oc2ccc(cc2)/C=C\CO1	–	tubulin polymerisation, inhibitor	–	–	IC50	> 40 µM
O=[N+]([O-])c1ccc(C2=[N+]([O-])c3ccccc3N3CCN=C23)cc1	Clostridium perfringens	microbial growth	–	–	MIC50	≤ 0.06 µg/mL
OC(Cn1cncn1)(Cn1cncn1)c1ccc(F)cc1F	Cryptococcus neoformans	microbial growth, broth dilution	–	–	MIC	3.12 µg/mL (≈ 10.2 µM)
Cc1cc(N(CCO)CCO)ccc1C=O	CAKI-1	cell growth or viability	–	–	IC50	> 10 µg/mL
Cc1cccc(-n2ncc(Cl)c(Cl)c2=O)c1	HCC827	cell growth or viability, resazurin	–	96 h	IC50	0.09 µM
N.N.[Cl][Pt][Cl]	HCC827	cell growth or viability, MTT	–	72 h	IC50	6 µM
O=C(CCCCCCCCCCOc1ccccc1)NP(=O)(O)O	Bacillus subtilis	microbial growth	ATCC23857	–	MIC	> 200 µg/mL
O=C1CCc2ccc(O)c(c2)Oc2ccc(cc2)[C@H]2O[C@@H]2CO1	–	tubulin polymerisation, inhibitor	–	–	IC50	> 40 µM
COc1ccc(/C=C\c2cc(OC)c(OC)c(OC)c2)cc1	–	tubulin polymerisation, inhibitor, absorbance	–	–	IC50	1.1 µM
CN1C[C@H](C(=O)N[C@]2(C)O[C@@]3(O)[C@@H]4CCCN4C(=O)[C@H](Cc4ccccc4)N3C2=O)C=C2c3cccc4[nH]cc(c34)C[C@H]21	WI-38	cell growth or viability, MTT	–	72 h	EC50	57 µM
CN[C@@H]1[C@H](O)[C@H](NC)[C@H]2O[C@@]3(O)C(=O)C[C@@H](C)O[C@H]3O[C@@H]2[C@H]1O	Proteus vulgaris	microbial growth, broth dilution	ATCC33420	–	MIC	50 µg/mL (≈ 150 µM)
CCCCCCCC(=O)NP(=O)(O)O	Bacillus subtilis	microbial growth	ATCC23857	–	MIC	> 200 µg/mL
Cc1ncc([N+](=O)[O-])n1CCO	Clostridium perfringens	microbial growth	–	–	MIC50	0.5 µg/mL (≈ 2.92 µM)
